Data taken from article PMC8842081 (The Journal of Biological Chemistry, 2022).
Entries after “also recorded” stand apart in the source; their conditions may differ. Values belong to the substance of their own block, whether it stands above or below them. Where no end group is shown, it is not given here.

What was measured:
RSPO2–BMPR1A interaction = test: Cell surface–binding assay, RSPO2-AP on BMPR1A-transfected HEK293T cells; type: cell-based, human; details: for RSPO2 binding to BMPR1A transfected cells / RSPO2–BMPR1A binding after long-term dendrimer treatment: 20 μM dendrimer; for RSPO2 binding to BMPR1A transfected cells: n = 3; for RSPO2–BMPR1A binding after long-term dendrimer treatment: 16 h
How it was run: (§1)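 HEK293T cells were transfected with BMPR1A-HA or LGR4. They were incubated with RSPO2-AP or RSPO3-AP conditioned medium from transiently transfected HEK293T cells, plus 20 μM dendrimer or 50 μM monomeric peptide, for 3 h or 16 h. Surface-bound AP was developed with BM-Purple chromogenic substrate, then imaged and quantified.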

[1] = test system: BMPR1A-HA membrane staining in H1581 cells; test: Immunofluorescence of BMPR1A-HA membrane localization in H1581 cells; type: cell-based, human; details: H1581 transfected with BMPR1A-HA, 0.5 μM dendrimer, 3 days
[2] = target: RSPO2^TSP1–BMPR1A^ECD interaction (Homo sapiens, UniProt P36894); test: In vitro competitive binding assay; details: for reduction of RSPO2^TSP1–BMPR1A^ECD interaction: 100 μM monomeric peptide, 3 h, AP activity, n = 2 to 3 experimental replicates
How it was run: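 Plates were coated overnight at 4 °C with 1 to 2 μg anti-HA and blocked 1 h in 5% BSA/TBST. HA-RSPO2 TSP1 conditioned medium was captured overnight. AP-BMPR1A ECD was then added for 3 h with 100 μM monomeric peptide (Cys→Ser; in DPBS pH 7.4) or a peptide concentration series. After TBST washes, bound AP was read with chemiluminescent substrate, and IC50 was fitted.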

[3] = test system: Xenopus tropicalis embryos; test: Xenopus embryo blastocoel microinjection, phenotype; type: in vivo; details: 20 nl of 50 μM dendrimer into blastocoel at stage 9
How it was run: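 X. tropicalis embryos from in vitro fertilization received 20 nl of 50 μM dendrimer in PBS into the blastocoel at stage 9, with bmp4 mRNA at the 4-cell stage as comparator. Embryos were cultured to tailbud stage 28 and scored blind for head size and ventral structures across two independent experiments.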

[4] = test system: pSmad1 in THP-1 AML cells; test: Western blot of pSmad1 in THP-1 cells; type: cell-based, human; details: 3 days
How it was run: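 THP-1 cells were exposed for 3 days to 0.5 μM unmodified or N-PEG dendrimer, or 2.0 μM C-PEG dendrimer. Lysis was in Triton or RIPA buffer with protease inhibitors, followed by boiling in Laemmli/β-mercaptoethanol at 95 °C for 5 min. SDS-PAGE immunoblots were probed for phospho-Smad1 against total Smad1 and developed by ECL.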

[5] = test system: P38 MAPK and P44/42 MAPK phosphorylation in HEPG2 cells; test: Western blot of pP38 and pP44/42 MAP kinases in HEPG2 cells; type: cell-based, human; details: HEPG2, BMP4 + RSPO2, 0.5 μM dendrimer, 1 h, starved overnight
[6] = test system: BMP target gene expression (sizzled); test: Whole-mount in situ hybridization of sizzled in Xenopus gastrulae; type: in vivo, Xenopus tropicalis; details: 20 nl of 50 μM dendrimer at stage 9, gastrulae stage 11
How it was run: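 X. tropicalis embryos were injected at stage 9 into the blastocoel with 20 nl of 50 μM dendrimer in PBS; bmp4 mRNA injected radially at the 4-cell stage served as control. Embryos were fixed at gastrula stage 11 and processed by whole-mount in situ hybridization with a digoxigenin-labeled antisense sizzled probe. The sizzled-expressing area was quantified, pooled from two independent experiments.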

THP-1 cells = test: Flow cytometry of CD11B^+ THP-1 cells; type: cell-based, human; details: THP-1, 3 days, 0.5/1.0/1.5 μM nonmodified, 2.0/3.0 μM N-PEG, 3.0/4.0 μM C-PEG dendrimer
pSmad1 in H1581 cells = test: Western blot of pSmad1 in H1581 cells; type: cell-based, human; details: H1581 (elevated RSPO2), 0.5 μM dendrimer, 3 days
[7] = test system: BMP4 signaling (pSmad1) in HEPG2 cells; test: Western blot of pSmad1 in HEPG2 cells; type: cell-based, human
RSPO3 binding to BMPR1A = test: Cell surface–binding assay, RSPO3-AP on BMPR1A-transfected HEK293T cells; type: cell-based, human; details: 20 μM non-PEGylated dendrimer, 3 h; n = 3
How it was run: as §1

[8] = test system: WNT signaling (TopFlash reporter); test: WNT-responsive TopFlash reporter assay in Xenopus embryos; type: in vivo, Xenopus tropicalis; details: 20 nl of 50 μM dendrimer at stage 9, firefly normalized to Renilla
How it was run: (§2)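 X. tropicalis embryos were co-injected at the 2-cell stage with 200 pg Vent-Luc (BMP) or Topflash (WNT) plus 100 pg Renilla-TK plasmid. At stage 9, 20 nl of 50 μM dendrimer in PBS went into the blastocoel; controls were bmp4 mRNA or lrp6 morpholino. Three pools of four embryos each were lysed at stage 14 to 15 for dual luciferase, firefly normalized to Renilla. Unpaired t test or one-way ANOVA.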

LGR4 = test: Cell surface–binding assay, RSPO2-AP on LGR4-transfected HEK293T cells; type: cell-based, human; details: 20 μM dendrimer, 3 h
How it was run: as §1

[9] = test system: WNT-mediated activation of β-catenin in H1581 cells; test: Western blot of activated β-catenin in H1581 cells treated with WNT3A; type: cell-based, human; details: 0.5 μM dendrimer
[10] = test system: BMP signaling (Vent2 reporter); test: BMP-responsive Vent2 reporter assay in Xenopus embryos; type: in vivo, Xenopus tropicalis; details: 20 nl of 50 μM dendrimer at stage 9, firefly normalized to Renilla
How it was run: as §2

[11] = 0.5 μM nonmodified or N-PEG dendrimer

Sequence of RSPO2^TSP1–BMPR1A^ECD interaction (P36894 24-152 limits assumed): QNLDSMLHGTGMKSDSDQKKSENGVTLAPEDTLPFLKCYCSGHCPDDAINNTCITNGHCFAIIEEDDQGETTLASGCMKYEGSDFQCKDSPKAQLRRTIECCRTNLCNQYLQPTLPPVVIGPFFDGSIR

Substance: (PEG-KMTMR)8-Lys4-Lys2-Lys-β-Ala [N-PEG KR^d]
- RSPO2 binding to BMPR1A transfected cells (RSPO2–BMPR1A interaction; 3 h): no effect

- effect on RSPO2–BMPR1A interaction in vitro (Fig. S2A) ([2]; peptide treatment, concentration not given): did not affect RSPO2–BMPR1A interaction
Substance: KMTMR [KR]
- RSPO2 binding to BMPR1A transfected cells (RSPO2–BMPR1A interaction; 3 h): no effect
- increase in the number of cells showing BMPR1A-HA membrane staining [1]: but not KR^d treatment
- embryotoxicity [3]: no embryotoxicity
- pSmad1 induction in THP-1 cells [4, 11]: but not KR^d treatment

- reduction of RSPO2^TSP1–BMPR1A^ECD interaction [2]: greater than 50%
Substance: SRRSKMTMRHSPG [SG]

- reduction of RSPO2^TSP1–BMPR1A^ECD interaction [2]: greater than 50%
Substance: DTILSPTIAE [DE]

Substance: (PEG-RNNRTSGFKW)8-Lys4-Lys2-Lys-β-Ala [N-PEG RW^d]
- RSPO2 binding to BMPR1A transfected cells (RSPO2–BMPR1A interaction; 3 h): abolished RSPO2 binding
- RSPO2–BMPR1A binding after long-term dendrimer treatment (RSPO2–BMPR1A interaction): completely disrupt RSPO2–BMPR1A binding

Substance: (RNNRTSGFKW-PEG)8-Lys4-Lys2-Lys-β-Ala [C-PEG RW^d]
- pSmad1 induction in THP-1 cells ([4]; 2.0 μM C-PEG dendrimer): Elevated pSmad1 levels

Substance: RNNRTSGFKW [RW]
- rescue of RSPO2-mediated decrease of pP38 and pP44/42 levels [5]: rescued the RSPO2-mediated decrease of pP38 and pP44/42 levels
- sizzled expression [6]: expanded BMP target gene expression (sizzled) toward the dorsal side
- induction of the number of CD11B^+ cells (THP-1 cells): ~10 fold
- phosphorylation of Smad1 (pSmad1 in H1581 cells): increased phosphorylation of Smad1
- pSmad1 level without simultaneous treatment of RSPO2 ([7]; HEPG2, 0.5 μM dendrimer, 3 days): no effect on pSmad1 level
- rescue of RSPO2-mediated decrease of pSmad1 levels ([7]; HEPG2, BMP4 + RSPO2, 0.5 μM dendrimer, 1 h, starved 3 h): rescued the RSPO2-mediated
- rescue of RSPO3-mediated decrease of pSmad1 levels ([7]; HEPG2, BMP4 + RSPO3, 0.5 μM dendrimer, 1 h, starved 3 h): not the RSPO3-mediated decrease of pSmad1 levels
- RSPO3 binding to BMPR1A transfected cells (RSPO3 binding to BMPR1A): unable to abolish RSPO3 binding
- RSPO2 binding to BMPR1A transfected cells (RSPO2–BMPR1A interaction; 3 h): abolished RSPO2 binding
- RSPO2–BMPR1A binding after long-term dendrimer treatment (RSPO2–BMPR1A interaction): completely disrupt RSPO2–BMPR1A binding
- WNT signaling (TopFlash reporter) [8]: no effect on WNT signaling
- increase in the number of cells showing BMPR1A-HA membrane staining [1]: approximately threefold
- reduction of RSPO2^TSP1–BMPR1A^ECD interaction [2]: strongest inhibition; also recorded: greater than 50%
- embryotoxicity ([3]; listed as RW^d): no Xenopus embryotoxicity
- RSPO2 binding to LGR4 transfected cells (LGR4): without affecting LGR4 binding
- pSmad1 induction in THP-1 cells [4, 11]: induced pSmad1
- WNT-mediated activation of β-catenin [9]: no effect
- endogenous BMP signaling (Vent2 reporter) [10]: enhanced endogenous BMP signaling

Substance: PEG-RW: RW peptide mini-PEGylated at both N and C termini ({mini‑PEG}-RNNRTSGFKW-{mini‑PEG})
- inhibition of RSPO2-AP binding to BMPR1A-transfected cells, short-term (RSPO2–BMPR1A interaction; 50 μM PEGylated monomeric peptide, 3 h): inhibited RSPO2–BMPR1A interaction
